Our source for the IC50 values is BindingDB's records for doi:10.1128/aac.00067-07 (Rutgers University, 2007).

Test [1] has as its target 1,3-beta-glucan synthase (Pichia kudriavzevii, UniProt Q4U2W2). Kind of test: Inhibition of FKS1 from Candida krusei 98 isolate. The essentials:
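Glucan synthase enzyme complex isolated from the pretreatment clinical strain Ck-98 and titrated with the echinocandin. Inhibition curves were fitted with a sigmoidal variable-slope dose-response model to give IC50 in ng/ml.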

For test [2], the target named is 1,3-beta-glucan synthase (Pichia kudriavzevii, UniProt Q4U2W2, F655C). Kind of test: Inhibition of FKS1 T2080K mutant from Candida krusei 100 isolate. The essentials:
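Glucan synthase enzyme complex isolated from posttreatment strain Ck-100. Caspofungin titrated against the enzyme. Inhibition curve fitted with a two-site competition algorithm to give IC50 in ng/ml.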

≈ marks a conversion by molar mass, not a printed value.

Sequence of 1,3-beta-glucan synthase (Pichia kudriavzevii, UniProt Q4U2W2) (Q4U2W2 whole entry): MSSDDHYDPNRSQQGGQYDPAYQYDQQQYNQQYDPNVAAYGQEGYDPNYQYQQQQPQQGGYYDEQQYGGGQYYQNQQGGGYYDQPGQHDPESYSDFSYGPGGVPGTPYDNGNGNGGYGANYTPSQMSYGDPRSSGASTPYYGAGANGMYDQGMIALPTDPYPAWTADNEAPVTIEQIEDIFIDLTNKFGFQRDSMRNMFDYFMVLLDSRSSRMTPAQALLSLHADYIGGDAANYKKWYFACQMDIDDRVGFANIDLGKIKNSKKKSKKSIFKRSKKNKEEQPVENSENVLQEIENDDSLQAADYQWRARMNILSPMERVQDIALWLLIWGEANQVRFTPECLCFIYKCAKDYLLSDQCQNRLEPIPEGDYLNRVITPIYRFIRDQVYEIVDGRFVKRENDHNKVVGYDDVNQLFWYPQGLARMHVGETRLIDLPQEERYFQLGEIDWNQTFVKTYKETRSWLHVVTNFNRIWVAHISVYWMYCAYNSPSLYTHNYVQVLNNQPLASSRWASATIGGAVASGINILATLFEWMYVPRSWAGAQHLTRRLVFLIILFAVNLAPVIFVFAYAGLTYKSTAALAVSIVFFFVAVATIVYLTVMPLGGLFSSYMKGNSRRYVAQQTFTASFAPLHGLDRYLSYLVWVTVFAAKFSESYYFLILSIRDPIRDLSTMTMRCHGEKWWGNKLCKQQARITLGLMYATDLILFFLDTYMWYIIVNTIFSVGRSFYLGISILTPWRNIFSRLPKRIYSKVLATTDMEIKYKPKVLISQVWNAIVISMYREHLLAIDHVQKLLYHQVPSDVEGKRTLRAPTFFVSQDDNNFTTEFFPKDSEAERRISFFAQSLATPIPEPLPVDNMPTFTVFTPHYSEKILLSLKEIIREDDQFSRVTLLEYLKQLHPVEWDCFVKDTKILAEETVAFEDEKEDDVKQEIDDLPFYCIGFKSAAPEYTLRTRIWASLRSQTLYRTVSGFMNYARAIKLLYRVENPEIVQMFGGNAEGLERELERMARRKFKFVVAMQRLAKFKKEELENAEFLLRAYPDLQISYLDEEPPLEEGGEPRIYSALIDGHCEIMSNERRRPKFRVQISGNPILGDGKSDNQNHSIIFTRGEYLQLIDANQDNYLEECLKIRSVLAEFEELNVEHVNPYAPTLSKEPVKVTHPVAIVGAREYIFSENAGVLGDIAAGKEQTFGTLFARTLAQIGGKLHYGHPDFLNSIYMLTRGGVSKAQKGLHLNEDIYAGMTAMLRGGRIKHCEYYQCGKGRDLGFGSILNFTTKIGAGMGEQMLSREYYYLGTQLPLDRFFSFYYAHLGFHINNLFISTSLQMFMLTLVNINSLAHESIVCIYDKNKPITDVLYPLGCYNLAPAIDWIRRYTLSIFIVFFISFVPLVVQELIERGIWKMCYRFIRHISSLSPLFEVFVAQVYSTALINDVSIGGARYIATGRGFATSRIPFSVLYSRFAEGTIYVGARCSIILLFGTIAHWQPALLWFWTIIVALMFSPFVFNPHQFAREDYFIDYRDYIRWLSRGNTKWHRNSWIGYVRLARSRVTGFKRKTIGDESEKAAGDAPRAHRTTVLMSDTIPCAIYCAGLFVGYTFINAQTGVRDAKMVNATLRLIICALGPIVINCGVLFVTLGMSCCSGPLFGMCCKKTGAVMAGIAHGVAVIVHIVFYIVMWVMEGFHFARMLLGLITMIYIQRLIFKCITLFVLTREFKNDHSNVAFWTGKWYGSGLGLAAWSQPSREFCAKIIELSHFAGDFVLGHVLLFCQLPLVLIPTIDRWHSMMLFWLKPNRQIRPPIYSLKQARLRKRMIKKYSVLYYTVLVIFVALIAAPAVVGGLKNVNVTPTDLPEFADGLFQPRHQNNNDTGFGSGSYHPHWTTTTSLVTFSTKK
Sequence of 1,3-beta-glucan synthase (Pichia kudriavzevii, UniProt Q4U2W2, F655C) (Q4U2W2 entry or part of it F655C): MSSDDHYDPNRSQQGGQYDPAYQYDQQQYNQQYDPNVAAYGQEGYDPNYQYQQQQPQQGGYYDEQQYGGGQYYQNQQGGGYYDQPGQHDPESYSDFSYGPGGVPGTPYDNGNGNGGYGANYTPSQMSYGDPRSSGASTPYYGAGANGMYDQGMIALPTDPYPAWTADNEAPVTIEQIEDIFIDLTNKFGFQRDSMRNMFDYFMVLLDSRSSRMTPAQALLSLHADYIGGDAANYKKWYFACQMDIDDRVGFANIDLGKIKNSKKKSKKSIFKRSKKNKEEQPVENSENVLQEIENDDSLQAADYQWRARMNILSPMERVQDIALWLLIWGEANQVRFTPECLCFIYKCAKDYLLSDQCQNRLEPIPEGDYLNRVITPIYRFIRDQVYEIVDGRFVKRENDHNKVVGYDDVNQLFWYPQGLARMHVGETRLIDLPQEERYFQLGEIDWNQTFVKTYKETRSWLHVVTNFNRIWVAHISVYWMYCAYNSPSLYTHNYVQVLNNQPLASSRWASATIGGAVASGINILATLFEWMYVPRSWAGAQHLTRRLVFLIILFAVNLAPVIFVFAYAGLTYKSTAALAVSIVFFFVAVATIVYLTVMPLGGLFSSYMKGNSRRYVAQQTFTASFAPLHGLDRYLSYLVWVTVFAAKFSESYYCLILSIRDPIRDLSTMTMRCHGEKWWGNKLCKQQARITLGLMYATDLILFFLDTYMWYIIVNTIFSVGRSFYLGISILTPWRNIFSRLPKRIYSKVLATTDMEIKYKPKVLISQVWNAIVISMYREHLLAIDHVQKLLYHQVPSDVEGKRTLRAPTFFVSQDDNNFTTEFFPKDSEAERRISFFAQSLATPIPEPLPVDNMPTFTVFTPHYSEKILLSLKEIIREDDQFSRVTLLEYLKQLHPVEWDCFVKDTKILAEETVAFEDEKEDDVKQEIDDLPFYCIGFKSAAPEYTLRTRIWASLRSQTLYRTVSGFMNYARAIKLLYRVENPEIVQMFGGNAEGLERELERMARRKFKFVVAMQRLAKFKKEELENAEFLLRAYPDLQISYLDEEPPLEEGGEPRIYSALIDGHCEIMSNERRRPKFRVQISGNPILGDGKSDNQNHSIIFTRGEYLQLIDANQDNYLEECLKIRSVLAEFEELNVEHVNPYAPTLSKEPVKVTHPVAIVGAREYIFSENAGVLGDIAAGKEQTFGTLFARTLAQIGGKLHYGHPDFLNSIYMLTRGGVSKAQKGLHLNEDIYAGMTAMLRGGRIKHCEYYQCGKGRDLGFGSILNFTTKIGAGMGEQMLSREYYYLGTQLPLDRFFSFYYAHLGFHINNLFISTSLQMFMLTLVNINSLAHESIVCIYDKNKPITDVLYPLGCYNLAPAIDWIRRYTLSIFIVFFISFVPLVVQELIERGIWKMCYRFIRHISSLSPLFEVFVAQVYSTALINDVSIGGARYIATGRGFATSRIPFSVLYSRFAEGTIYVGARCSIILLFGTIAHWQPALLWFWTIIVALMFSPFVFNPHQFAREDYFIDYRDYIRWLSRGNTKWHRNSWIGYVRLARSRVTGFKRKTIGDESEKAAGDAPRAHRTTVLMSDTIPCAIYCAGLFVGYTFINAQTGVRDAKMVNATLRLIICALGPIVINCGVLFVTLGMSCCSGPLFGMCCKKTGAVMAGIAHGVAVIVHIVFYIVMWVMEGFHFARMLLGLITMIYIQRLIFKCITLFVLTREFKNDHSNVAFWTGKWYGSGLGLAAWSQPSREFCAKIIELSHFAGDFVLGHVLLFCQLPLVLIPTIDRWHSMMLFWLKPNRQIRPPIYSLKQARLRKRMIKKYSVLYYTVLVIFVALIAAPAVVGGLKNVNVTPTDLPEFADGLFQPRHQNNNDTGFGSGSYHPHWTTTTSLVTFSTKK

A word on the IC50: it is the point on the concentration scale where inhibition reaches its midpoint. Higher therefore signals lower potency. For `CCC(C)CC(C)CCCCCCCCC(=O)N[C@H]1C[C@@H](O)[C@@H](NCCN)NC(=O)[C@@H]2[C@@H](O)CCN2C(=O)[C@H]([C@H](O)CCN)NC(=O)[C@H]([C@H](O)[C@@H](O)c2ccc(O)cc2)NC(=O)[C@@H]2C[C@@H](O)CN2C(=O)[C@H]([C@@H](C)O)NC1=O` (some centres not stated) [CHEBI:474180], the 50% inhibitory concentration (IC50) against 1,3-beta-glucan synthase [1] was found to be 0.0068 µg/mL (≈ 0.00622 µM); against 1,3-beta-glucan synthase [2], 3.94 µg/mL (≈ 3.61 µM).
